# RanGTP-Imp inh – disruptors of Ran-importin-beta complex formation – biochemical, FRET, CFP-Ran, YFP-importin-beta, homogeneous, primary screen. cell-free CFP-Ran/YFP-importin-beta FRET ratio. inhibition, % (concentration not given with the values). 300,000 tested, 1.1% active. AID 2216;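 active = more than half of the replicate wells show a fall in the fluorescence ratio signal beyond about 16%, limit read from the data, passing the limit was not always enough; inconclusive = exactly half of the replicate wells pass the set limit; inactive = fewer than half of replicates pass the limit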;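 also: 0% = DMSO wells and 100% = Ran loaded with GDP instead of GTP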
# CaV13 FRET inh – Primary screen for inhibitors of IQ motif and Ca2+-dependent inactivation inhibitor domain binding in CACNA1D, Förster resonance energy transfer in living cells, …; 340,000 tested, 0.098% active; HEK cells, CFP/YFP FRET ICDI-IQ, plate reader, 10 min; percent FRET-ratio fall versus neutral wells; inhibition, % at 12.3 µM;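 active = mean replicate inhibition of at least 30% and at least 1% of replicates passing that level; inconclusive = only one of the two criteria is met; inactive = neither criterion is met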;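 also: 0% = median of the neutral control wells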
# Runt-SMMHC FRET – blocks binding of human RUNX1 Runt domain to CBFb-SMMHC. Q01196+Q13951. Cerulean-Runt/Venus-CBFb-SMMHC FRET ratio 530/480, 1 h. inhibition, % at 20 µM. 220,000 tested, 0.74% active;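 active = mean inhibition across duplicate retests at 20 µM reaching about 50%, limit read from the data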;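 also: 0% = DMSO wells and 100% = wells with excess untagged CBFb-SMMHC; inhibitors lower the FRET ratio by blocking Runt binding to CBFb-SMMHC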
# Target sequence (Q01196 whole entry, looked up, the tested form may be a part): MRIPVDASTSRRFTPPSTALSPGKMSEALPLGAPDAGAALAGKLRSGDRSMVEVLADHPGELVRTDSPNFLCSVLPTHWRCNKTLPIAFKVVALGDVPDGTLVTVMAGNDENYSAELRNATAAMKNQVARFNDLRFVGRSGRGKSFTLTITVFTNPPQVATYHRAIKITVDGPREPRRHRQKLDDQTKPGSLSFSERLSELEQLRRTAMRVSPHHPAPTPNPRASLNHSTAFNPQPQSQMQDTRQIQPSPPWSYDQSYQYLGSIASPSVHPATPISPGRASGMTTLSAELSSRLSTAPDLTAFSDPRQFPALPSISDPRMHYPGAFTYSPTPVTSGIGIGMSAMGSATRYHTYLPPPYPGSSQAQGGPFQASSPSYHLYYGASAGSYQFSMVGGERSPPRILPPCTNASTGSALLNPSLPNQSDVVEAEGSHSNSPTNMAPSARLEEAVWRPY
# Target sequence (Q13951 whole entry, looked up, the tested form may be a part): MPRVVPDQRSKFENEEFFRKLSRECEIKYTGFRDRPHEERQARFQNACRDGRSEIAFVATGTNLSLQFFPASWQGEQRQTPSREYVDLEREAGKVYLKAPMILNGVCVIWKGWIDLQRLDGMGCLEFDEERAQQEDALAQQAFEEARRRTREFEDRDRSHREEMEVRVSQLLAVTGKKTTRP
# Runt-CBFb FRET – inhibitors of human RUNX1 Runt domain binding to CBFb | 220,000 tested, 0.46% active | AID 1496 | Q01196+Q13951 | inhibition, % at 20 µM | Cerulean-Runt/Venus-CBFb FRET ratio 530/480, 1 h;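 active = inhibition over about 50% at 20 µM in the single-dose screen, limit read from the data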;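 also: 0% = DMSO wells and 100% = excess unlabeled CBFb competitor control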
#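 test system = Cerulean-tagged RUNX1 Runt domain (FRET donor) fusion protein | reagent = Venus-CBFb binding partner, 100 nM | incubation = protein complex preformed 1 h, compound exposure 1 h, room temperature, dark | detection = FRET fluorescence | read-out basis = loss of energy transfer signal | controls = 5 µM unlabeled CBFb as full-inhibition high control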
# Runt-CBFb TRFRET – Runt-CBFb binding inhibition | AID 1502 | TR-FRET RUNX1 Runt domain-CBFb binding | inhibition, % at 20 µM | 480 tested, 20% active | shares compounds with Runt-CBFb FRET; in the data active = inhibition above about 40%
# Numbers without * were called inactive; ? = inconclusive; · = not tested or not shown. Rows were chosen to be rich in hits. Some 1.2% of all compounds tested hit in one or more screens of this group.
SMILES,RanGTP-Imp inh,CaV13 FRET inh,Runt-SMMHC FRET,Runt-CBFb FRET,Runt-CBFb TRFRET
Clc1cccc(Nc2c3c(nc4ncnn24)CCC3)c1,0,-4,-1,54*,3
O=C(O)c1cccc(S(=O)(=O)Nc2ccc3oc(=O)sc3c2)c1,0,·,68*,65*,21
Cc1cc(C)c(NC(=O)C2=COCCO2)c(C)c1,-3,-3,·,·,·
CC1(C)NC(=O)N(CC(=O)OCC(=O)Nc2cc(S(=O)(=O)N3CCCCC3)ccc2Cl)C1=O,-1,-3,0,-1,·
CCOC(=O)C1=C(CNCCc2ccc(Cl)cc2)NC(=O)NC1c1ccc2c(c1)OCO2 (centres undefined),-5,0,1,65*,7
COc1cc(NC(=O)c2cc(=O)[nH]c3ccc(S(=O)(=O)N4CCOCC4)cc23)cc(OC)c1,·,-5,·,·,·
Cc1ncc(CO)c(/C=N/NC(=O)c2cc(O)c(O)c(O)c2)c1O,8,·,51*,57*,66*
COc1ccccc1NS(=O)(=O)c1cc(NC(=O)c2sccc2C)ccc1N1CCCC1,0,-6,23,51*,-120
Cc1cc(C)nc(Sc2nc(Cl)nc(N(c3ccccc3)c3ccccc3)n2)n1,0,·,53,59*,18
Cn1cnnc1Sc1nc2ccccc2nc1NS(=O)(=O)c1ccccc1,10,-4,28,9,·
Cc1ccc(/C=c2\sc3nc(-c4ccco4)nn3c2=O)o1,12,·,29,53*,88*
CCCS(=O)(=O)N1CCCC(C(=O)NCCCN(C)c2ccccc2)C1 (centres undefined),1,·,2,57*,8
CC1CC/C(=N/Nc2ccccc2)C(=O)N1 (centres undefined),-3,-2,1,51*,14
COCCCn1c(C(=O)NCCN2CCOCC2)cc2c(=O)n3ccccc3nc21,6,-3,·,·,·
O=C(NCCCN1CCOCC1)C(=O)NCc1ccccc1,-1,-7,-1,0,·
N#C/C(=C\c1c(N2CCCCCC2)nc2ccccn2c1=O)C(=O)NCc1ccco1,6,-20,-3,75*,22
COCCCn1c(C(=O)N2CC(C)OC(C)C2)cc2c(=O)n3cccc(C)c3nc21 (centres undefined),2,·,·,·,·
CCCCc1c(O)nc2ccccn2c1=O,4,-3,1,0,·
CCOC(=O)[C@]12CCCC=C1N(CCC1=CCCCC1)C(=O)[C@H](CC(=O)NCC13CC4CC(CC(C4)C1)C3)C2,·,-4,·,·,·
COc1ccc(Cn2c(-c3ccc(OC)cc3)nc3c(c(=O)c4ccccc4n3C)c2=O)cc1,6,·,-2,-5,·
Cc1cc(C)c2c(n1)sc1c(O)cc(=O)[nH]c12,0,-3,36,52*,21
Clc1ccc(-c2nc3ccncc3[nH]2)cc1,?,-8,20,59*,-10
O=c1c2ccccc2sn1-c1ccccc1,3,-8,57*,32,·
O=C(COc1ccccc1)NNc1c2ccccc2nc2ccccc12,5,·,81*,58*,-1
N#Cc1c(CSCC(=O)O)cc(=O)n2c1[nH]c1ccccc12,-11,-1,6,4,·
SMILES,RanGTP-Imp inh,CaV13 FRET inh,Runt-SMMHC FRET,Runt-CBFb FRET,Runt-CBFb TRFRET
c1cc2c(cc1-c1csc(NNC3=NCCCCC3)n1)OCCO2,-2,-6,71*,60*,35
O=C(NCC1CCN(C(=O)C(=O)c2cc3ccccc3o2)CC1)c1cc(C(F)(F)F)cc(C(F)(F)F)c1,·,-9,·,·,·
O=C(CSc1nnc(CNC(=O)c2ccccc2)o1)NCc1ccccc1Cl,0,-9,·,·,·
COc1cc(C)c(/C=C(\C#N)C(=O)Nc2cccc(C)c2)cc1C(C)C,-5,-5,-1,0,·
O=C(O)C1OC(Oc2cc3oc(-c4ccccc4)cc(=O)c3c(O)c2O)C(O)C(O)C1O (centres undefined),1,2,37,56*,9
NNC(=O)CCCCCCCCCCOCCCCO,2,-7,-7,-2,·
CCCCc1cc(=O)oc2cc(O)cc(O)c12,5,-7,61*,35,·
Cc1ccc(Cl)c(NC(=O)COC(=O)c2nn(C)c(=O)c3ccccc23)c1Cl,·,3,·,·,·
CC(C)(C)NC(=O)C(Cc1ccccc1)NS(=O)(=O)c1ccc2c(c1)CCC(=O)N2 (centres undefined),6,-4,0,0,·
O=C(Cc1nc2ccccc2[nH]1)NCc1ccco1,35*,·,10,12,·
C[C@@H]1COc2cccc(NC3CC3)c2S(=O)(=O)N1,·,-5,·,·,·
COc1ccc(C2CC(=O)N3CN(c4ccc(C)c(Cl)c4)CSC3=C2C#N)cc1OC (centres undefined),-1,-4,100*,59*,-24
Cc1ccc(/C=C2\CCC3=C2OC(N)=C(C#N)C3c2ccc(C)cc2)cc1 (centres undefined),-81,·,-74,-31,·
Cc1onc(-c2ccccc2)c1C(=O)NC(=S)Nc1sc2c(c1C#N)CCCC2,0,2,37,51*,10
Nc1ccc(-c2cnc3ccccc3n2)cc1,3,-67,·,·,·

# Compound activity as filed in PubChem BioAssay.
